Reference: ChEMBL document CHEMBL4020720, “Oxadiazole-substituted naphtho[2,3-b]thiophene-4,9-diones as potent inhibitors of keratinocyte hyperproliferation. Structure-activity relationships of the tricyclic quinone skeleton and the oxadiazole substituent” (Eur J Med Chem, 2017)

Columns and labels:
HaCaT [1] = assay: Antihyperproliferative activity against human HaCaT cells after 48 hrs by MTT assay; assay type: functional, cell-based
Method in brief: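 HaCaT keratinocytes (mycoplasma-negative) exposed to compounds for 48 h, then MTT added (5 mg/mL stock in PBS) for 2 h at 37 °C. Formazan dissolved in DMSO and read at 570 nm, with 630 nm background. Inhibition = (1 − test/control) × 100, from test means (N = 3) against controls (N = 6-8). IC50 by nonlinear regression.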

HaCaT [2] = assay: Induction of apoptosis in human HaCaT cells at 5 umol/L preincubated with 5 umol/L NQO-1 inhibitor dicoumarol for 25 mins followed by compound treatment measured after 18 hrs by 7-AAD staining based flow cytometry (reference value: 4.3 +/- 2.6%); assay type: functional; parameters: scale not given: the % may be the effect or the level left
HaCaT [3] = assay: Induction of apoptosis in human HaCaT cells at 5 umol/L after 18 hrs by 7-AAD staining based flow cytometry (reference value: 3 +/- 1%); assay type: functional
HaCaT [4] = assay: Induction of superoxide generation in human HaCaT cells assessed as 2-OH-E+ oxidized product formation by measuring mean fluorescence intensity at 50 umol/L after 30 mins by flow cytometry (reference value: 7.1 +/- 5.2); assay type: functional
HaCaT [5] = assay: (§1) Induction of superoxide generation in human HaCaT cells assessed as 2-OH-E+ oxidized product formation by measuring mean fluorescence intensity at 5 umol/L after 18 hrs by flow cytometry (reference value: 367.5 +/- 80.1); assay type: functional
Method in brief: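 HaCaT keratinocytes grown in DMEM with 10% FBS and penicillin/streptomycin for 24 h at 37 °C, then exposed to test compound (5 µM, 0.1% DMSO final) for 18 h. DHE was added and loaded for 30 min, with shaking for the first 5 min, in the dark. Cells were trypsinized and read by flow cytometry (488 nm excitation, FL2 550–600 nm), 10 000 live cells, dead cells gated out. Read-out is MFI versus DMSO control; triplicate.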

[6] = target: T1, NADPH--cytochrome P450 reductase (Homo sapiens, UniProt P16435); assay: Induction of recombinant human CPR-mediated superoxide generation assessed as one-electron reduction of compound by measuring SOD-inhibitable reduction of succinoylated cytochrome c per 2 mU enzyme at […] by spectrophotometric analysis (reference value: 0.2 +/- 0.1 micromol/L/min)
T1 sequence (P16435 whole entry): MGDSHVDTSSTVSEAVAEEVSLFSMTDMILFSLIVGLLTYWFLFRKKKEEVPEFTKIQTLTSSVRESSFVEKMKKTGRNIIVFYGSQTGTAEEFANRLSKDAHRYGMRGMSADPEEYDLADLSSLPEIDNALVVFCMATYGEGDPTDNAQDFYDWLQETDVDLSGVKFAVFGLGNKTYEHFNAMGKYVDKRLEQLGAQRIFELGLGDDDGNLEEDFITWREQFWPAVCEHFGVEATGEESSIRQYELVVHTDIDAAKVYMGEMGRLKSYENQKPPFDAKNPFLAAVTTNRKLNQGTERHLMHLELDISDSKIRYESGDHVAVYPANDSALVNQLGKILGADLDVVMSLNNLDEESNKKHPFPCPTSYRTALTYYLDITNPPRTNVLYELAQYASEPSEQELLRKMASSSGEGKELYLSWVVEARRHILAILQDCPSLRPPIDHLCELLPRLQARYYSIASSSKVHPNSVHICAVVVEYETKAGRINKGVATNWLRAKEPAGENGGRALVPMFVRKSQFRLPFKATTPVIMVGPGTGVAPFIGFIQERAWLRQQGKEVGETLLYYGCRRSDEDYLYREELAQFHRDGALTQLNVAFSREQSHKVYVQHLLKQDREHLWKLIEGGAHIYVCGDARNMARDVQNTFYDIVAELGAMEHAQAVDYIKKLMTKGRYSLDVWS

[7] = target: NAD(P)H dehydrogenase [quinone] 1 (Homo sapiens) (UniProt P15559); assay: Induction of recombinant human NQO-1-mediated superoxide generation assessed as two-electron reduction of compound by measuring SOD-inhibitable reduction of cytochrome c per unit enzyme at […] by spectrophotometric analysis (reference value: 0.2 +/- 0.1 micromol/L/min)
HaCaT [8] = assay: as §1, with “umol/L preincubated with 5 umol/L NQO-1 inhibitor dicoumarol for 25 mins followed by compound treatment measured” for “umol/L”, “407.59” for “367.5”, “68.7)” for “80.1)”; assay type: functional
Method in brief: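 HaCaT cells were cultured as for the chronic assay and preincubated 25 min with dicoumarol (5 µmol/L) before test compound was added. DHE was loaded for 30 min in the dark, then cells were trypsinized. 2-OH-E+ fluorescence was read by flow cytometry in FL2 (550–600 nm) on 10 000 live cells, dead cells gated out, as MFI against DMSO control. Triplicate.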

Chain of NAD(P)H dehydrogenase [quinone] 1 (Homo sapiens) (P15559 whole entry): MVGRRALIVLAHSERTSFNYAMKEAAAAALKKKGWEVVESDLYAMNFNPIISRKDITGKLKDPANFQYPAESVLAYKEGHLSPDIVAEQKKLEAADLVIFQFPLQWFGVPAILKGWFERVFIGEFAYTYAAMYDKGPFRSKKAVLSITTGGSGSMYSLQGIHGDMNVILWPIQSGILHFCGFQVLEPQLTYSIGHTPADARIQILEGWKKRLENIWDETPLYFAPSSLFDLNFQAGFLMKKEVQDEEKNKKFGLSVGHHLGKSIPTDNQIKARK

Compound | IC50 (HaCaT [1]) [µM] | other results
CCc1noc(-c2ccc3c(c2)C(=O)C=CC3=O)n1 | 14 | 
CC(=O)/C=C/c1cc2c(s1)C(=O)c1ccccc1C2=O | > 30 | 
O=C1c2ccccc2C(=O)c2sc(-c3nnco3)cc21 | 0.22 | 
CC(=O)c1cc2c(s1)C(=O)c1ccccc1C2=O |  | Activity (HaCaT [2]): 3.7%; Activity (HaCaT [3]): 4.2%; Flu intensity (HaCaT [4]): 19.2; Flu intensity (HaCaT [5]): 500; Activity [6]: 1.2 µmol/L/min; Activity [7]: 0.8 µmol/L/min; Flu intensity (HaCaT [8]): 434.5
CCc1noc(-c2cc3ccccc3s2)n1 | > 30 | 
CC1=CC(=O)c2ccccc2C1=O [MENADIONE] |  | Activity (HaCaT [2]): 3.1%; Activity (HaCaT [3]): 4.8%; Flu intensity (HaCaT [4]): 44; Flu intensity (HaCaT [5]): 431.9; Activity [6]: 2.1 µmol/L/min; Activity [7]: 1 µmol/L/min; Flu intensity (HaCaT [8]): 457.2
Cc1cc2c(s1)C(=O)c1ccccc1C2=O | 5.2 | Activity (HaCaT [2]): 4.3%; Activity (HaCaT [3]): 4.3%; Flu intensity (HaCaT [4]): 11.5; Flu intensity (HaCaT [5]): 517; Activity [6]: 1.1 µmol/L/min; Activity [7]: 0.3 µmol/L/min; Flu intensity (HaCaT [8]): 633.5
O=C1c2ccccc2C(=O)c2c([N+](=O)[O-])csc21 | 1.1 | 
CCc1noc(-c2cc3c(OC)c4ccccc4c(OC)c3s2)n1 | 6.7 | 
CCc1noc(-c2cc3c(s2)Cc2ccccc2C3=O)n1 | 7.3 | 
O=C(Nc1cc2c(s1)C(=O)c1ccccc1C2=O)c1ccccc1 | 2.3 | 
CCc1nnc(-c2cc3c(s2)C(=O)c2ccccc2C3=O)s1 | > 15 | 
CCc1noc(-c2cc3c(OC)ccc(OC)c3s2)n1 | > 30 | 
CCc1nc(-c2ccc3c(c2)C(=O)c2ccccc2C3=O)no1 | > 30 | 
O=C1c2ccccc2C(=O)c2sc([N+](=O)[O-])cc21 | 1.8 | Activity (HaCaT [2]): 3.4%; Activity (HaCaT [3]): 5.6%; Flu intensity (HaCaT [4]): 138; Flu intensity (HaCaT [5]): 973.8; Activity [6]: 2 µmol/L/min; Activity [7]: 4.6 µmol/L/min; Flu intensity (HaCaT [8]): 1022
CCC(=O)Nc1cc2c(s1)C(=O)c1ccccc1C2=O | 9.6 | 
CC(C)C(=O)Nc1cc2c(s1)C(=O)c1ccccc1C2=O | 3.3 | 
O=C1c2ccccc2C(=O)c2sc(-c3nnn[nH]3)cc21 | > 30 | 
CCc1noc(C2=CC(=O)c3ccccc3C2=O)n1 | > 30 | 
NNC(=O)c1cc2c(s1)C(=O)c1ccccc1C2=O | 1.7 | 
O=C1c2ccccc2C(=O)c2sc(-c3nnc(-c4ccccc4)o3)cc21 | > 30 | 
CCc1noc(-c2ccc3c(=O)c4ccccc4oc3c2)n1 | > 30 | 
O=C1c2ccccc2C(=O)c2sccc21 [THIOPHENONAPHTHOQUINONE] |  | Activity (HaCaT [2]): 7.4%; Activity (HaCaT [3]): 4%; Flu intensity (HaCaT [4]): 10.5; Flu intensity (HaCaT [5]): 552.7; Activity [6]: 1.2 µmol/L/min; Activity [7]: 1.2 µmol/L/min; Flu intensity (HaCaT [8]): 583.3
CCCC(=O)Nc1cc2c(s1)C(=O)c1ccccc1C2=O | 5.7 | 
CCc1noc(-c2ccc(C(C)=O)cc2)n1 | > 30 | 
Cc1nnc(-c2cc3c(s2)C(=O)c2ccccc2C3=O)s1 | 3.7 | 
CCc1noc(-c2ccccc2)n1 | > 30 | 

Compound | IC50 (HaCaT [1]) [µM] | other results
COC(=O)c1cc2c(s1)C(=O)c1ccccc1C2=O | 0.71 | 
CCc1noc(-c2ccc3ccccc3c2)n1 | > 30 | 
N#Cc1cc2c(s1)C(=O)c1ccccc1C2=O | 0.46 | 
CCc1noc(-c2cc3c(s2)C(=O)C=CC3=O)n1 | 11 | 
CCc1noc(-c2cc3c(OC)c4ccccc4cc3s2)n1 | > 30 | 
CCc1noc(-c2ccc3sc4ccccc4c(=O)c3c2)n1 | > 30 | 
O=C(/C=C/c1cc2c(s1)C(=O)c1ccccc1C2=O)c1ccccc1 | > 30 | 
COc1ccc(C(=O)Nc2cc3c(s2)C(=O)c2ccccc2C3=O)cc1 | 1.1 | 
CCc1nc(-c2cc3c(s2)C(=O)c2ccccc2C3=O)no1 | 0.58 | 
Nc1cc2c(s1)C(=O)c1ccccc1C2=O | > 30 | Activity (HaCaT [2]): 3.2%; Activity (HaCaT [3]): 5.6%; Flu intensity (HaCaT [4]): 76.7; Flu intensity (HaCaT [5]): 518; Activity [6]: 1.1 µmol/L/min; Activity [7]: 0.8 µmol/L/min; Flu intensity (HaCaT [8]): 502.3
CCc1nnc(-c2cc3c(s2)C(=O)c2ccccc2C3=O)o1 | 0.15 | 
CCc1noc(C=C2c3ccccc3C(=O)c3ccccc32)n1 | 6.5 | 
CCc1noc(-c2cc(C(C)=O)cs2)n1 | > 30 | 
O=C(O)c1cc2c(s1)C(=O)c1ccccc1C2=O | > 30 | 
CCc1noc(-c2cc3cc4ccccc4cc3s2)n1 | > 30 | 
CCc1noc(-c2ccc3c(c2)C(=O)c2ccccc2C3=O)n1 | > 30 | 
CN/N=C/c1cc2c(s1)C(=O)c1ccccc1C2=O | > 30 | 
CCc1noc(-c2cc3oc4ccccc4c(=O)c3s2)n1 | > 30 | 
CCc1noc(-c2cccs2)n1 | > 30 | 
O=C1c2ccccc2C(=O)c2sc(-c3nncs3)cc21 | 0.3 | 
O=C1c2ccccc2C(=O)c2sc(/C=N/Nc3ccccc3)cc21 | > 30 | 
Cc1nnc(-c2cc3c(s2)C(=O)c2ccccc2C3=O)o1 | 0.08 | 
CCCCc1nnc(-c2cc3c(s2)C(=O)c2ccccc2C3=O)o1 | 1.9 | 
CCc1noc(-c2ccc(C(=O)c3ccccc3)s2)n1 | > 30 | 
O=Cc1cc2c(s1)C(=O)c1ccccc1C2=O | 1.2 | 
CCc1noc(-c2cc3c(s2)C(=O)c2ccccc2C3=O)n1 | 0.36 | Activity (HaCaT [2]): 6.9%; Activity (HaCaT [3]): 39.3%; Flu intensity (HaCaT [4]): 25.2; Flu intensity (HaCaT [5]): 930.1; Activity [6]: 0.9 µmol/L/min; Activity [7]: 0.5 µmol/L/min; Flu intensity (HaCaT [8]): 558.7
